Published values of several laboratories.
Each line is one published result; the experiments were not run side by side.
Target: Casein kinase I isoform alpha (CSNK1A1, Homo sapiens, UniProt P48729)

| SMILES | effect on | mode | method | cells | concentration | endpoint | value |
| --- | --- | --- | --- | --- | --- | --- | --- |
| CCN1CCN(Cc2ccc(NC(=O)c3ccc(C)c(/C=C/c4cnc5[nH]ccc5c4OC)c3)cc2C(F)(F)F)CC1 | target engagement in cells | inhibitor | chemoproteomics | A-375 | 0.5 µM | inhibition | -75.1% |
| COc1cc2ncnc(Nc3ccc(F)c(Cl)c3)c2cc1OCCCN1CCOCC1 | cell-free assay | – | – | – | 0.5 µM | remaining signal | 98.6% |
| c1ccc(CNc2nc(N3CCOc4ccccc43)nc3c2CCCC3)cc1 | target engagement in cells | inhibitor | chemoproteomics | – | 20 mM | inhibition | -1.4% |
| Nc1ncnc2occ(-c3ccc(NC(=O)Nc4cc(C(F)(F)F)ccc4F)cc3)c12 | enzyme activity | inhibitor | – | – | 20 µM | remaining activity | 3.7% |
| CCC(=O)N[C@H]1CC[C@@H](C(=O)N(C)c2ccc(-c3nc4ccccc4o3)cc2)C1 | cell-free assay | – | competition with immobilised ligand | – | 1 µM | remaining binding | 82% |
| O=C1Cc2c([nH]c3ccc(Br)cc23)-c2ccccc2N1 | cell-free assay | – | – | – | 0.5 µM | remaining signal | 95.1% |
| Cc1ccc(C(=O)Nc2ccc(CN3CCN(C)CC3)c(C(F)(F)F)c2)cc1C#Cc1cnc2cccnn12 | enzyme activity | inhibitor | – | – | 23.5 nM | remaining activity | 86% |
| CO[C@H]1CC[C@H](CNc2ccc(S(=O)(=O)NC(=O)c3ccc(N4CCN(CC5=C(c6ccc(Cl)cc6)CC(C)(C)CC5)CC4)cc3Oc3cnc4[nH]ccc4c3)cc2[N+](=O)[O-])CC1 | cell-free assay | – | competition with immobilised ligand | – | 1 µM | remaining binding | 85% |
| COc1cc(OC)c(C=C2C(O)=Nc3ccccc32)c(OC)c1 | cell-free assay | inhibitor | – | – | 0.5 µM | remaining signal | 59.6% |
| CN(C)C(=O)Cn1cc(-c2nc(C3(c4ccc(-c5cnc(N)nc5)cc4)CC3)no2)cn1 | cell-free assay | – | competition with immobilised ligand | – | 1 µM | remaining binding | 62% |
| O=C1NC(=O)c2cc(Nc3ccc(F)cc3)c(Nc3ccc(F)cc3)cc21 | cell-free assay | inhibitor | – | – | 0.5 µM | remaining signal | 88% |
| COc1cc2ncnc(Nc3ccc(Oc4ccccc4)cc3C)c2cc1OC | enzyme activity | inhibitor | – | – | 1 µM | inhibition | 3% |
| Nc1cnc(N2CCc3cc(S(=O)(=O)Nc4c(F)cc(Cl)cc4F)cc(N4CCCC4=O)c32)nc1 | cell-free assay | – | competition with immobilised ligand | – | 1 µM | remaining binding | 100% |
| Cc1sc(C(=O)NC2COC2)cc1-n1cc(NC(=O)Nc2c(F)cccc2Cl)cn1 | enzyme activity | inhibitor | – | – | 10 µM | remaining activity | 81.1% |
| CNc1cccc2cc(C(=O)Nc3ccc(C(=O)O)cc3)c(=O)[nH]c12 | enzyme activity | inhibitor | – | – | 10 µM | inhibition | 3.5% |
| CC(=O)N1CCC(c2ccc(C(=O)NC3=NCCN3)cc2C(F)(F)F)CC1 | cell-free assay | – | competition with immobilised ligand | – | 1 µM | remaining binding | 76% |
| CN(CCCC(F)(F)F)c1nccc(-c2cnn3ncccc23)n1 | binding | – | – | – | 1 µM | remaining binding | 86% |
| CN(C)C(=O)Cn1cc(-c2nc([C@@](C)(c3ccc(-c4cnc(N)nc4)cc3)C3CC3)no2)cn1 | cell-free assay | – | competition with immobilised ligand | – | 1 µM | remaining binding | 100% |
| CC(C)(C)c1nc2c(s1)c1nc(N)ncc1c1ccc(NS(=O)(=O)c3c(F)cccc3F)c(F)c12 | enzyme activity | inhibitor | radiometric | – | 1 µM | remaining activity | 86% |
| CN(C)C1CCN(CC#Cc2nn(C3CCCC3)c3nc(NCc4ccccc4)ncc23)C1 (stereo not drawn) | enzyme activity | inhibitor | FRET | – | 1 µM | inhibition | 2% |
| Cc1c(NC(=O)c2cc(C(N)=O)nc3cc(F)ccc23)c(C(F)(F)F)nn1Cc1ccc(C#N)cc1 | cell-free assay | – | competition with immobilised ligand | – | 1 µM | remaining binding | 72% |
| CCN1CCN(Cc2ccc(NC(=O)c3ccc(C)c(Oc4ccnc5[nH]ccc45)c3)cc2C(F)(F)F)CC1 | target engagement in cells | inhibitor | chemoproteomics | A-375 | 50 nM | inhibition | -28% |
| Cc1ccc(NC(=O)c2ccc(CN3CCN(C)CC3)cc2)cc1Nc1nccc(-c2cccnc2)n1 | enzyme activity | inhibitor | – | – | 0.5 µM | activity vs control | 102% |
| COc1cc(-c2cn(C3CCc4c(F)cccc4N(CC(F)(F)F)C3=O)nn2)ccc1-n1cnc(C)c1 (stereo not drawn) | cell-free assay | – | competition with immobilised ligand | – | 1 µM | remaining binding | 100% |
